In brackets after ≈: the same amount, converted by molar mass.
Assays:
[1] = biological target: T1, Prostaglandin D2 receptor 2 (Homo sapiens, UniProt Q9Y5Y4); assay: Displacement of [3H]-PGD2 from human CRTh2 receptor expressed in HEK293 cells; format: cell-based
T1 sequence (Q9Y5Y4 whole entry): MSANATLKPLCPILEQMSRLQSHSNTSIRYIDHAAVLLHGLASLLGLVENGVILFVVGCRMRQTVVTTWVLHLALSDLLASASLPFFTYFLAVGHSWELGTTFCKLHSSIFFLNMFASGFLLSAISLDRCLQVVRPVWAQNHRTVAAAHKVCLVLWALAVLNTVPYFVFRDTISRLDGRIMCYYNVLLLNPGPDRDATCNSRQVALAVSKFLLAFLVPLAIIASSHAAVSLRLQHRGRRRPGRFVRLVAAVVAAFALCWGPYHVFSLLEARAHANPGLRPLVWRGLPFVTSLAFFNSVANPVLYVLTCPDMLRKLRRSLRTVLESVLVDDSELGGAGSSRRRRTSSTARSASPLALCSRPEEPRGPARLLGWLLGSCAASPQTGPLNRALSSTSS

[2] = biological target: T1, Prostaglandin D2 receptor 2; assay: Antagonist activity at human CRTh2 receptor expressed in HEK293 cells assessed as inhibition of PGD2-induced calcium flux by FLIPR assay; format: functional, cell-based
[3] = biological target: T1, Prostaglandin D2 receptor 2; assay: Displacement of [3H]-PGD2 from human CRTh2 receptor expressed in HEK293 cells in presence of 0.5% human serum albumin; format: cell-based
[4] = biological target: T2, Prostaglandin D2 receptor (Homo sapiens, UniProt Q13258); assay: Displacement of [3H]-PGD2 from human DP1 receptor expressed in CHO cells; format: cell-based
T2 sequence (Q13258 whole entry): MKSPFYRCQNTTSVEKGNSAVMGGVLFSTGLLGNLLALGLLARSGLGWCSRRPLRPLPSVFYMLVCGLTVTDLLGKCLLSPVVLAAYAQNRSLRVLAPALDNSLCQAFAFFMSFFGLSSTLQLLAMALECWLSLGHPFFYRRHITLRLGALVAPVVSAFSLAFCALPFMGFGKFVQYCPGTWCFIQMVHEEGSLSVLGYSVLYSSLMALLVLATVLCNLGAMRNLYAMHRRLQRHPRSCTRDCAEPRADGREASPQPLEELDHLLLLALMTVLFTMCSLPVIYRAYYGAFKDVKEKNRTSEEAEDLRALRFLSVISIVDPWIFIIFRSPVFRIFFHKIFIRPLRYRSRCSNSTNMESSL

[5] = Lipophilicity, log D of the compound at pH 7.4; format: physicochemical; settings: buffer
[6] = Solubility of the compound in 0.1 M HCl; format: physicochemical; settings: buffer
[7] = Solubility of the compound in phosphate buffer at pH 7; format: physicochemical
[8] = Solubility of the compound in Tris buffer at pH 9; format: physicochemical
[9] = Stability of the compound in simulated gastric fluid assessed as compound remaining after 1 hr; format: physicochemical; settings: read-out: Stability
Procedure, shortened: (§1)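 Compound incubated in simulated gastric fluid for 1 h or simulated intestinal fluid for 4 h; unchanged parent recovered quantified by LC-MS, expressed as % parent remaining.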

[10] = Stability of the compound in simulated intestinal fluid assessed as compound remaining after 4 hrs; format: physicochemical; settings: read-out: Stability; procedure, shortened: as §1
[11] = Metabolic stability of the compound in human plasma assessed as compound remaining after 4 hrs; format: ADME, cell-free; settings: read-out: Stability
[12] = Intrinsic clearance in rat liver microsomes assessed per mg protein; format: ADME, Microsome; settings: read-out: CLH
[13] = Intrinsic clearance in human liver microsomes assessed per mg protein; format: ADME, Microsome; settings: read-out: CLH
[14] = Intrinsic clearance in rat hepatocytes assessed per 10^6 cells; format: ADME, cell-based, Hepatocyte; settings: read-out: CLH
Cytochrome P450 2D6 = Cytochrome P450 2D6 (Homo sapiens, UniProt P10635); assay: Inhibition of CYP2D6; format: ADME
Sequence of Cytochrome P450 2D6 (P10635 whole entry): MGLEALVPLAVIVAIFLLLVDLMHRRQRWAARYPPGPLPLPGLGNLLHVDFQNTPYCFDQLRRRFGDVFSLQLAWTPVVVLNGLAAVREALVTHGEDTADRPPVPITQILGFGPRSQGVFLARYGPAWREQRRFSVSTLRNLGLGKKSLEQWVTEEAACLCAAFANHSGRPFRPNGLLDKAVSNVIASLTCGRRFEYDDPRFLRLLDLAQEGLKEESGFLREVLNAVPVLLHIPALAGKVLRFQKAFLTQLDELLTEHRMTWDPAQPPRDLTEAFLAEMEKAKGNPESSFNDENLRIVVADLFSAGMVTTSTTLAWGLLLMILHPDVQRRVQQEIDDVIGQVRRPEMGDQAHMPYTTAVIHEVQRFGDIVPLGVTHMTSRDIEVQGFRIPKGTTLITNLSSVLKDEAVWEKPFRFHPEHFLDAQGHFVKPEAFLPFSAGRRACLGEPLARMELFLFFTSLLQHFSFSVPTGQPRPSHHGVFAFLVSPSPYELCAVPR

Cytochrome P450 3A4 [15] = biological target: T3, Cytochrome P450 3A4 (Homo sapiens, UniProt P08684); assay: Inhibition of CYP3A4 using midazolam as substrate; format: ADME
T3 sequence (P08684 whole entry): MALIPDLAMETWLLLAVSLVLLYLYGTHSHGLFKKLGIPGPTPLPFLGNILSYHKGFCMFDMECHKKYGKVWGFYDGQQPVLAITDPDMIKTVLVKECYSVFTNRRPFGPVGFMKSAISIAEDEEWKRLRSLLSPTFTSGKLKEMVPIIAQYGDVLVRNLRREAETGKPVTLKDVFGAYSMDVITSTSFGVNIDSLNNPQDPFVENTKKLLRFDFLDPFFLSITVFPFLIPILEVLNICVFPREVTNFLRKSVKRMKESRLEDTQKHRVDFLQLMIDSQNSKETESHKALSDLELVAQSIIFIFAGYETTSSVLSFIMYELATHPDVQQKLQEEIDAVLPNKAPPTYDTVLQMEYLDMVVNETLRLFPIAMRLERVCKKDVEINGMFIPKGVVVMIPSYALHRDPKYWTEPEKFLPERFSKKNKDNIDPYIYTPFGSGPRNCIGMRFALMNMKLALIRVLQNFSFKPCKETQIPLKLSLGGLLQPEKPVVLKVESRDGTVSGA

Cytochrome P450 3A4 [16] = biological target: T3, Cytochrome P450 3A4; assay: Inhibition of CYP3A4 using testosterone as substrate; format: ADME
Cytochrome P450 2C9 = Cytochrome P450 2C9 (Homo sapiens, UniProt P11712); assay: Inhibition of CYP2C9; format: ADME
Sequence of Cytochrome P450 2C9 (P11712 whole entry): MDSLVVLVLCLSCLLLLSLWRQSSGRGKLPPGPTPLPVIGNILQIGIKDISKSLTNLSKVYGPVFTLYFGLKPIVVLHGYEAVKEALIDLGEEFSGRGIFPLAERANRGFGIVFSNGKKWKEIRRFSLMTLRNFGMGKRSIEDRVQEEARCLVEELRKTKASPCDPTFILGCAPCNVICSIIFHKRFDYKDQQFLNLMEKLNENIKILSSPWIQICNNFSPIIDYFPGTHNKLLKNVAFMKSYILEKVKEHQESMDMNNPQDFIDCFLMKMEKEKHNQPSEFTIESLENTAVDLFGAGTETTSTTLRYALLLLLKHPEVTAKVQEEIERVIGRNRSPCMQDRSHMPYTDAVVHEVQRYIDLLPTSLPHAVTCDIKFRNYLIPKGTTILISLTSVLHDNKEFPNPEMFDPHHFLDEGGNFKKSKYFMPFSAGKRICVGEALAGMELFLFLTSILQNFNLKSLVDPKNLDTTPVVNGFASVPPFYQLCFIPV

[17] = Volume of distribution at steady state in Wistar rat at 1 mg/kg, iv and 10 mg/kg, po; format: ADME, organism-based; settings: in vivo, read-out: Vdss
Procedure, shortened: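 Male Wistar rats, 3 animals per experiment; intravenous dose 1 mg/kg and oral dose 10 mg/kg, each given as a solution.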

Compound | IC50 [1] [nM] | other results
O=C(O)Cn1c(SCc2cccc(Br)c2)nc2ccccc21 | 370 | –
COc1ccc(C)cc1CSc1nc2ccccc2n1CC(=O)O | 1200 | –
CCCCNC(=O)c1ccc(OC)c(CSc2nc3cc(F)ccc3n2CC(=O)O)c1 | 16 | IC50 [2]: 15 nM; IC50 [3]: 81 nM; IC50 [4]: > 10000 nM; logD [5]: 0.1; solubility [6]: 670 µg/mL (≈ 1500 µM); solubility [7]: 719 µg/mL (≈ 1610 µM); solubility [8]: > 750 µg/mL; remaining at 1 h [9]: 94%; remaining at 4 h [10]: 78%; remaining at 4 h [11]: 100%; microsomal CLint [12]: 60 µL/min/mg; microsomal CLint [13]: 7 µL/min/mg; hepatocyte CLint [14]: 6 µL/min/1e6 cells; IC50 (Cytochrome P450 2D6): > 50000 nM; IC50 (Cytochrome P450 3A4 [15]): 4000 nM; IC50 (Cytochrome P450 3A4 [16]): 7000 nM; IC50 (Cytochrome P450 2C9): 6000 nM
O=C(O)Cn1c(SCc2ccc(Cl)c(Cl)c2)nc2ccccc21 | 380 | –
O=C(O)Cn1c(SCCOc2cccc3ccccc23)nc2ccccc21 | 2000 | –
O=C(O)Cn1c(SCCOc2ccc3ccccc3c2)nc2ccccc21 | 2500 | –
CCOC(=O)CCCSc1nc2ccccc2n1CC(=O)O | 4410 | –
COc1ccc(OC)c(CSc2nc3ccccc3n2CC(=O)O)c1 | 1600 | –
COC(=O)c1ccc(OC)c(CSc2nc3ccccc3n2CC(=O)O)c1 | 29 | –
O=C(O)Cn1c(SCCCNc2ccccc2)nc2ccccc21 | 2690 | –
CCNC(=O)CCCCSc1nc2ccccc2n1CC(=O)O | > 10000 | –
COc1ccc(Cl)cc1CSc1nc2ccccc2n1CC(=O)O | 740 | –
COc1ccc(C(=O)NCc2ccccc2)cc1CSc1nc2cc(F)ccc2n1CC(=O)O | 59 | IC50 [2]: 94 nM
CC(=O)CC(c1ccccc1)c1c(O)c2ccccc2oc1=O (configuration not stated) [WARFARIN] | – | Vd [17]: 1 L/kg
CC(=O)Oc1ccccc1C(=O)O [ASPIRIN] | – | Vd [17]: 1 L/kg
O=C(O)Cn1c(SCc2ccc(Br)cc2)nc2ccccc21 | 220 | –

Compound | IC50 [1] [nM] | other results
COc1ccc(C(C)=O)cc1CSc1nc2c(F)cccc2n1CC(=O)O | 5 | IC50 [2]: 10 nM
COC(=O)c1ccc(CSc2nc3ccccc3n2CC(=O)O)cc1 | 10600 | –
O=C(O)Cn1c(SCc2ccc(Cl)cc2)nc2ccccc21 | 160 | –
COC(=O)c1ccccc1CSc1nc2ccccc2n1CC(=O)O | 520 | –
COc1ccc(C(=O)c2ccccc2)cc1CSc1nc2cc(F)ccc2n1CC(=O)O | 1.7 | IC50 [2]: 4 nM
COc1ccc(C(C)=O)cc1CSc1nc2cc(S(C)(=O)=O)ccc2n1CC(=O)O | 41 | IC50 [2]: 50 nM
CC(=O)c1cccc(CSc2nc3ccccc3n2CC(=O)O)c1 | 230 | –
CCNC(=O)c1ccc(OC)c(CSc2nc3cc(F)ccc3n2CC(=O)O)c1 | 16 | IC50 [2]: 15 nM
CCCCOc1ccc(C(C)=O)cc1CSc1nc2cc(F)ccc2n1CC(=O)O | 9 | IC50 [2]: 12 nM
COC(=O)c1cccc(CSc2nc3ccccc3n2CC(=O)O)c1Br | 2900 | –
O=C(O)Cn1c(SCCCOc2ccccc2)nc2ccccc21 | 786 | –
O=C(O)Cn1c(SCCCCOc2ccccc2)nc2ccccc21 | 1400 | –
Cc1ccccc1CSc1nc2ccccc2n1CC(=O)O | 810 | –
O=C(O)Cn1c(SCc2cc(Cl)ccc2Cl)nc2ccccc21 | 470 | –
COc1ccc(C(C)=O)cc1CSc1nc2cc(C(C)=O)ccc2n1CC(=O)O | 33 | IC50 [2]: 63 nM

The next lines start with results.

IC50 [1] [nM] | Compound | other results
11400 | CCOC(=O)CCSc1nc2ccccc2n1CC(=O)O | –
210 | COc1ccc(CSc2nc3ccccc3n2CC(=O)O)cc1 | –
1360 | CCCCCCSc1nc2ccccc2n1CC(=O)O | –
330 | COC(=O)c1cc(Br)cc(CSc2nc3ccccc3n2CC(=O)O)c1 | –
475 | O=C(O)Cn1c(SCCCc2ccccc2)nc2ccccc21 | –
105 | Cc1cccc(CSc2nc3ccccc3n2CC(=O)O)c1 | –
2370 | CCCCSc1nc2ccccc2n1CC(=O)O | –
7690 | O=C(O)Cn1c(SCCNc2ccccc2)nc2ccccc21 | –
45 | COC(=O)c1ccc(Br)c(CSc2nc3ccccc3n2CC(=O)O)c1 | –
2 | COc1ccc(C(C)=O)cc1CSc1nc2cc([N+](=O)[O-])ccc2n1CC(=O)O | IC50 [2]: 3 nM
495 | CCN(Cc1ccccc1)C(=O)c1ccc(OC)c(CSc2nc3cc(F)ccc3n2CC(=O)O)c1 | IC50 [2]: 725 nM
150 | COc1ccc(C(=O)OC(C)C)cc1CSc1nc2ccccc2n1CC(=O)O | –
980 | COC(=O)c1cc(CSc2nc3ccccc3n2CC(=O)O)ccc1Br | –
5 | CCCOc1ccc(C(C)=O)cc1CSc1nc2cc(F)ccc2n1CC(=O)O | IC50 [2]: 9 nM
107 | COc1ccc(C(=O)N2CCOCC2)cc1CSc1nc2cc(F)ccc2n1CC(=O)O | IC50 [2]: 91 nM
4 | CCOc1ccc(C(C)=O)cc1CSc1nc2cc(F)ccc2n1CC(=O)O | IC50 [2]: 5 nM
370 | O=C(O)Cn1c(SCc2ccccc2Cl)nc2ccccc21 | –
45 | COc1ccc(C(C)=O)cc1CSc1nc2ccc(F)cc2n1CC(=O)O | IC50 [2]: 89 nM

IC50 [1] [nM] | Compound | other results
450 | COC(=O)c1cccc(CSc2nc3ccccc3n2CC(=O)O)c1 | –
1100 | COc1ccccc1CSc1nc2ccccc2n1CC(=O)O | –
2200 | COc1ccc(C(C)O)cc1CSc1nc2ccccc2n1CC(=O)O (racemic) | –
1500 | O=C(O)Cn1c(SCCOc2ccc(Cl)cc2)nc2ccccc21 | IC50 [2]: 6600 nM
881 | O=C(O)Cn1c(SCCc2ccccc2)nc2ccccc21 | –
72 | CCN(CC)C(=O)c1ccc(OC)c(CSc2nc3cc(F)ccc3n2CC(=O)O)c1 | IC50 [2]: 130 nM
580 | O=C(O)Cn1c(SCc2ccccc2Br)nc2ccccc21 | –
1010 | CCOC(=O)CCCCCSc1nc2ccccc2n1CC(=O)O | –
590 | O=C(O)Cn1c(SCCOc2ccccc2)nc2ccccc21 | –
388 | O=C(O)Cn1c(SCc2ccccc2)nc2ccccc21 | –
2360 | CCOC(=O)CCCCSc1nc2ccccc2n1CC(=O)O | –
4 | COc1ccc(C(C)=O)cc1CSc1nc2cc(C=O)ccc2n1CC(=O)O | IC50 [2]: 9 nM
3 | COc1ccc(C(=O)N2CCc3ccccc32)cc1CSc1nc2cc(F)ccc2n1CC(=O)O | IC50 [3]: 8 nM; IC50 [4]: > 10000 nM; logD [5]: 0.3; solubility [6]: 158 µg/mL (≈ 321 µM); solubility [7]: 812 µg/mL (≈ 1650 µM); solubility [8]: 789 µg/mL (≈ 1610 µM); remaining at 1 h [9]: 100%; remaining at 4 h [10]: 100%; remaining at 4 h [11]: 93%; microsomal CLint [12]: 91 µL/min/mg; microsomal CLint [13]: 2 µL/min/mg; hepatocyte CLint [14]: 12 µL/min/1e6 cells; IC50 (Cytochrome P450 2D6): > 50000 nM; IC50 (Cytochrome P450 3A4 [15]): 5000 nM; IC50 (Cytochrome P450 3A4 [16]): 13000 nM; IC50 (Cytochrome P450 2C9): 28000 nM
220 | Cc1ccc(CSc2nc3ccccc3n2CC(=O)O)cc1 | –
1240 | CCCCCSc1nc2ccccc2n1CC(=O)O | –
186 | O=C(O)Cn1c(SCc2cccc(Cl)c2)nc2ccccc21 | –
72 | COc1cccc(CSc2nc3ccccc3n2CC(=O)O)c1 | –
3 | COc1ccc(C(C)=O)cc1CSc1nc2cc(C(F)(F)F)ccc2n1CC(=O)O | IC50 [2]: 5 nM
